Converted amounts (≈) assume the structure as drawn.
What was measured:
[1] = tested on: Escherichia coli; test: Antibacterial activity determined against Escherichia coli; format: functional
Summary of the method: (§1)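 Broth microdilution: an overnight-culture bacterial suspension was added to compound in 2.5% DMSO in water, giving a final inoculum of about 10^2–10^3 CFU/well. Plates were incubated 20–24 h at 37 °C, and growth relative to a no-compound control was read as A595. MIC was given as a range: complete inhibition at the upper concentration, viable cells at the lower.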

[2] = tested on: Staphylococcus aureus; test: Antibacterial activity determined against Staphylococcus aureus; format: functional; summary of the method: as §1
[3] = Inhibition of bacterial transcription/translation
[4] = tested on: Candida albicans; test: Antifungal activity determined against Candida albicans 10231; format: functional
Summary of the method: as §1, with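 “Candida albicans:” for “Broth microdilution:”, “yeast” for “bacterial”, “40–48” for “20–24”, “25” for “37”, “versus” for “relative to”, “higher” for “upper”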

[5] = tested on: Escherichia coli; test: Antibacterial activity determined against gram-negativeE. coli 25922; format: functional; summary of the method: as §1
[6] = tested on: Enterococcus hirae; test: Antibacterial activity determined against gram-positive Enterococcus hirae 29212; format: functional; summary of the method: as §1
[7] = tested on: Klebsiella pneumoniae; test: Antibacterial activity determined against gram-negativeK. pneumoniae 13383; format: functional; summary of the method: as §1
[8] = tested on: Proteus vulgaris; test: Antibacterial activity determined against gram-negativeP. vulgaris 8427; format: functional; summary of the method: as §1
[9] = tested on: Pseudomonas aeruginosa; test: Antibacterial activity determined against gram-negativeP. aeruginosa 25416; format: functional; summary of the method: as §1
[10] = tested on: Staphylococcus aureus; test: Antibacterial activity determined against gram-positive Staphylococcus aureus 13709; format: functional; summary of the method: as §1
[11] = tested on: Streptococcus pyogenes; test: Antibacterial activity determined against gram-positive Streptococcus pyogenes 49399; format: functional; summary of the method: as §1
[12] = tested on: Streptococcus pneumoniae; test: Antibacterial activity determined against gram-positive Streptococcus pneumoniae 6303; format: functional; summary of the method: as §1
[13] = tested on: Enterococcus faecium; test: Antibacterial activity determined against Enterococcus faecium ATCC 6569; format: functional; summary of the method: as §1
[14] = tested on: Enterococcus faecium; test: Antibacterial activity determined against Enterococcus faecium ATCC 882; format: functional; summary of the method: as §1
[15] = tested on: Enterococcus faecalis; test: Antibacterial activity determined against Enterococcus faecalis ATCC 11823; format: functional; summary of the method: as §1
[16] = tested on: Enterococcus faecalis; test: Antibacterial activity determined against Enterococcus faecalis ATCC 23241; format: functional; summary of the method: as §1
[17] = tested on: Enterococcus faecalis; test: Antibacterial activity determined against Enterococcus faecalis ATCC 4200; format: functional; summary of the method: as §1
[18] = tested on: Enterococcus faecalis; test: Antibacterial activity determined against Enterococcus faecalis ATCC 49757; format: functional; summary of the method: as §1
[19] = tested on: Enterococcus faecalis; test: Antibacterial activity determined against Enterococcus faecalis ATCC 828; format: functional; summary of the method: as §1

With `Clc1cc2nc(C3CCNCC3)n(Cc3cccnc3)c2cc1Cl` the MIC [1] was 50 µM (≈ 18.1 µg/mL), the MIC [2] was 50 µM (≈ 18.1 µg/mL) and the IC50 [3] was > 100 µM.
With `Clc1cc2nc(C3CCNCC3)n(Cc3ccc(CNCCc4cc5ccccc5[nH]4)cc3)c2cc1Cl` the MIC [1] was 12 µM (≈ 6.39 µg/mL), the MIC [2] was 12 µM (≈ 6.39 µg/mL) and the IC50 [3] was > 100 µM.
For `Clc1cc2nc(C3CCNCC3)n(Cc3ccc(CNCCc4c[nH]cn4)cc3)c2cc1Cl`, the MIC [4] was > 100 µM, the MIC [1] was 12 µM (≈ 5.8 µg/mL) and the MIC [5] was 12 µM (≈ 5.8 µg/mL). For the same molecule, the MIC [6] was 3 µM (≈ 1.45 µg/mL), the MIC [7] was 12 µM (≈ 5.8 µg/mL) and the MIC [8] was 25 µM (≈ 12.1 µg/mL). It also gave an MIC [9] of 25 µM (≈ 12.1 µg/mL), an MIC [2] of 6 µM (≈ 2.9 µg/mL) and an MIC [10] of 6 µM (≈ 2.9 µg/mL). It also gave an MIC [11] of 6 µM (≈ 2.9 µg/mL), an MIC [12] of 12 µM (≈ 5.8 µg/mL) and an IC50 [3] of 25 µM.
With `NCCCCNCc1ccc(Cn2c(C3CCNCC3)nc3cc(Cl)c(Cl)cc32)cc1` the MIC [4] was > 100 µM, the MIC [13] was 12 µM (≈ 5.53 µg/mL) and the MIC [14] was 12 µM (≈ 5.53 µg/mL). It also gave an MIC [1] of 25 µM (≈ 11.5 µg/mL), an MIC [5] of 25 µM (≈ 11.5 µg/mL) and an MIC [15] of 12 µM (≈ 5.53 µg/mL). For the same molecule, the MIC [16] was 12 µM (≈ 5.53 µg/mL), the MIC [17] was 12 µM (≈ 5.53 µg/mL) and the MIC [18] was 12 µM (≈ 5.53 µg/mL). For the same molecule, the MIC [6] was 3 µM (≈ 1.38 µg/mL), the MIC [7] was 25 µM (≈ 11.5 µg/mL) and the MIC [9] was 25 µM (≈ 11.5 µg/mL). It also gave an MIC [2] of 6 µM (≈ 2.76 µg/mL), an MIC [10] of 6 µM (≈ 2.76 µg/mL) and an MIC [11] of 6 µM (≈ 2.76 µg/mL). It also gave an MIC [12] of 25 µM (≈ 11.5 µg/mL), an MIC [19] of 12 µM (≈ 5.53 µg/mL) and an IC50 [3] of 50 µM.
With `Fc1ccc(Cn2c(C3CCNCC3)nc3cc(Cl)c(Cl)cc32)cc1` the MIC [1] was > 100 µM, the MIC [2] was > 100 µM and the IC50 [3] was > 100 µM.
For `NCCCCCCNCc1ccc(Cn2c(C3CCNCC3)nc3cc(Cl)c(Cl)cc32)cc1`, the MIC [4] was > 100 µM, the MIC [1] was 12 µM (≈ 5.86 µg/mL) and the MIC [5] was 12 µM (≈ 5.86 µg/mL). For the same molecule, the MIC [6] was 1 µM (≈ 0.489 µg/mL), the MIC [7] was 12 µM (≈ 5.86 µg/mL) and the MIC [8] was 25 µM (≈ 12.2 µg/mL). For the same molecule, the MIC [9] was 25 µM (≈ 12.2 µg/mL), the MIC [2] was 6 µM (≈ 2.93 µg/mL) and the MIC [10] was 6 µM (≈ 2.93 µg/mL). The MIC [11] was 3 µM (≈ 1.47 µg/mL), the MIC [12] was 12 µM (≈ 5.86 µg/mL) and the IC50 [3] was > 100 µM.
In the case of `Clc1cc2nc(C3CCNCC3)n(Cc3ccc(Cn4cncn4)cc3)c2cc1Cl`, the MIC [1] is reported as 12 µM (≈ 5.3 µg/mL), the MIC [2] is reported as 12 µM (≈ 5.3 µg/mL) and the IC50 [3] is reported as > 100 µM.
For `Clc1cc2nc(C3CCNCC3)n(Cc3ccc(CBr)cc3)c2cc1Cl`, the MIC [1] was > 100 µM, the MIC [2] was > 100 µM and the IC50 [3] was > 100 µM.
For `CCn1c(C2CCNCC2)nc2cc(Cl)c(Cl)cc21`, the MIC [1] was > 100 µM, the MIC [2] was > 100 µM and the IC50 [3] was > 100 µM.
For `O=C(O)c1cn(C2CC2)c2cc(N3CCNCC3)c(F)cc2c1=O` [CIPROFLOXACIN], the MIC [1] was 0.75 µM (≈ 0.249 µg/mL), the MIC [2] was 0.75 µM (≈ 0.249 µg/mL) and the IC50 [3] was > 100 µM.
For `NCCCCCCCCNCc1ccc(Cn2c(C3CCNCC3)nc3cc(Cl)c(Cl)cc32)cc1`, the MIC [4] was > 100 µM, the MIC [13] was 12 µM (≈ 6.2 µg/mL) and the MIC [1] was 6 µM (≈ 3.1 µg/mL). It also gave an MIC [5] of 6 µM (≈ 3.1 µg/mL), an MIC [15] of 6 µM (≈ 3.1 µg/mL) and an MIC [17] of 25 µM (≈ 12.9 µg/mL). It also gave an MIC [18] of 50 µM (≈ 25.8 µg/mL), an MIC [6] of 1 µM (≈ 0.517 µg/mL) and an MIC [7] of 6 µM (≈ 3.1 µg/mL). For the same molecule, the MIC [8] was 12 µM (≈ 6.2 µg/mL), the MIC [9] was 25 µM (≈ 12.9 µg/mL) and the MIC [2] was 6 µM (≈ 3.1 µg/mL). The MIC [10] was 6 µM (≈ 3.1 µg/mL), the MIC [11] was 3 µM (≈ 1.55 µg/mL) and the MIC [12] was 6 µM (≈ 3.1 µg/mL). For the same molecule, the MIC [19] was 50 µM (≈ 25.8 µg/mL) and the IC50 [3] was > 100 µM.
For `O=[N+]([O-])c1ccc(Cn2c(C3CCNCC3)nc3cc(Cl)c(Cl)cc32)cc1`, the MIC [1] was > 100 µM, the MIC [2] was 50 µM (≈ 20.3 µg/mL) and the IC50 [3] was > 100 µM.
Molecule `NC[C@@H]1O[C@H](O[C@H]2[C@@H](O)[C@H](O[C@@H]3[C@@H](O)[C@H](N)C[C@H](N)[C@H]3O[C@H]3O[C@H](CO)[C@@H](O)[C@H](O)[C@H]3N)O[C@@H]2CO)[C@H](N)[C@@H](O)[C@@H]1O` [PAROMOMYCIN] has an MIC [1] of 3 µM (≈ 1.85 µg/mL), an MIC [2] of 1 µM (≈ 0.616 µg/mL) and an IC50 [3] of 0.56 µM.
With `Clc1cc2nc(C3CCNCC3)n(Cc3ccncc3)c2cc1Cl` the MIC [1] was 50 µM (≈ 18.1 µg/mL), the MIC [2] was 50 µM (≈ 18.1 µg/mL) and the IC50 [3] was > 100 µM.
In the case of `NCCN(CCN)CCNCc1ccc(Cn2c(C3CCNCC3)nc3cc(Cl)c(Cl)cc32)cc1`, the MIC [4] is reported as > 100 µM, the MIC [1] is reported as 12 µM (≈ 6.22 µg/mL) and the MIC [5] is reported as 12 µM (≈ 6.22 µg/mL). The MIC [6] was 3 µM (≈ 1.56 µg/mL), the MIC [7] was 12 µM (≈ 6.22 µg/mL) and the MIC [8] was 25 µM (≈ 13 µg/mL). The MIC [9] was 12 µM (≈ 6.22 µg/mL), the MIC [2] was 3 µM (≈ 1.56 µg/mL) and the MIC [10] was 3 µM (≈ 1.56 µg/mL). The MIC [11] was 3 µM (≈ 1.56 µg/mL), the MIC [12] was 6 µM (≈ 3.11 µg/mL) and the IC50 [3] was 10 µM.
In the case of `Clc1cc2nc(C3CCNCC3)n(Cc3ccc(CNC[C@@H]4CCCN4)cc3)c2cc1Cl`, the MIC [1] is reported as 12 µM (≈ 5.67 µg/mL), the MIC [2] is reported as 12 µM (≈ 5.67 µg/mL) and the IC50 [3] is reported as > 100 µM.
In the case of `Clc1cc2nc(C3CCNCC3)[nH]c2cc1Cl`, the MIC [1] is reported as > 100 µM, the MIC [2] is reported as > 100 µM and the IC50 [3] is reported as > 100 µM.
